Rows were chosen to be rich in hits. Some 3.5% of all compounds tested hit in one or more screens of this group.
PAFAH1B2 inh: PAFAH1B2 enzyme inhibitors, primary screen, biochemical, fluorescence polarization, human; recombinant PAFAH1B2, FP-rhodamine activity probe; inhibition, % at 3.39 µM; 1.2% of 340,000 active;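 active = inhibition above the mean of all tested compounds plus 3 SD, cut at about 24% in these data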
PAFAH2 FP inh: PAFAH2 enzyme inhibitors, primary screen, biochemical, fluorescence polarization, human; recombinant PAFAH2, FP-rhodamine activity probe; inhibition, % at 3.39 µM; 0.99% of 340,000 active; AID 492956, 2010;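 active = inhibition above the mean over all tested compounds plus 3 SD, cut at about 30% in these data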;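 also: inhibitors block probe labeling of enzyme so polarization drops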
pPAFAH inh: pPAFAH enzyme inhibitors, primary screen, biochemical, fluorescence polarization, human | AID 463082, 2010 | inhibition, % at 3.39 µM | recombinant pPAFAH, FP-rhodamine probe fluorescence polarization | 1.5% of 330,000 active;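 active = inhibition above the mean inhibition across the screen plus 3 SD, cut at about 25% in these data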;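 also: inhibitors block binding of the rhodamine activity-based probe so polarization drops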
Apaf1 inhib: inhibitors of human Apaf-1 apoptosome, primary screen, biochemical, DEVD-Rh110 fluorescence, uHTS | Apoptotic protease-activating factor 1 (Homo sapiens), O14727 | 0.71% of 330,000 active | AID 489030, 2010 | reconstituted apoptosome caspase-3 activity | inhibition, % at 20 µM; active = inhibition of at least 40% at 20 µM
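Material: cell-free apoptosome with Apaf-1, procaspase-3 and caspase-9; Buffer or medium: Hepes pH 7.5 with detergent and BSA; Reagent: cytochrome c trigger plus (Z-DEVD)2-Rh110 caspase-3 substrate; Times: compound with Apaf-1, dATP, procaspase-3 30 min, then 50 min reaction, room temperature; Technique: Rh110 fluorescence intensity.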
PREPL inhibitor: PREPL enzyme inhibitors, primary screen, biochemical, fluorescence polarization | AID 2751, 2010 | 0.68% of 320,000 active | inhibition, % at 5.96 µM | recombinant PREPL, fluorescence polarization activity-based probe; in the data active = inhibition above about 43%
PAFAH1B3 FP inh: PAFAH1B3 enzyme inhibitors, primary screen, biochemical, fluorescence polarization, human. Platelet-activating factor acetylhydrolase IB subunit alpha1 (Homo sapiens), Q15102. recombinant PAFAH1B3, FP-rhodamine probe. inhibition, % at 3.39 µM. 0.28% of 340,000 active;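 active = inhibition above the screen-wide average of all tested compounds plus 3 SD, cut at about 25% in these data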
A number is an active result; . = inactive; / = not tested or not shown.

SMILES	PAFAH1B2 inh	PAFAH2 FP inh	pPAFAH inh	Apaf1 inhib	PREPL inhibitor	PAFAH1B3 FP inh
Cc1ccccc1Cn1c(NC2CCCC2)nc2c1c(=O)[nH]c(=O)n2C	.	.	32.8	.	.	.
c1ccc(C[C@H]2CNCCN2CCCCC2CCCCC2)cc1	.	.	.	49	.	.
O=C1/C(=C/c2ccsc2)N2CCC1CC2	.	.	.	.	.	.
O=C(NCC(=O)N1CCOCC1)c1ccc(Cl)cc1	.	.	.	.	.	.
CC(NC(=O)Cc1ccc(S(=O)(=O)N2CCOCC2)s1)c1ccc(Cl)cc1Cl (centres undefined)	.	.	.	.	.	.
CC(Oc1ccc([N+](=O)[O-])cc1Cl)C(=O)Nc1ccc(C(N)=O)cc1 (centres undefined)	/	/	.	.	.	/
COc1cccc(C=Nc2ccc(N3CCOCC3)cc2)c1O	.	.	.	.	.	.
COc1ccc(OCc2cccc(C(=O)O)c2)cc1	25.1	.	.	.	.	.
CC(=O)N(c1ccccc1C)c1ccccc1C	.	.	/	/	/	.
COC/C=C/C1=CC2=CC(=O)C(C)(OC(=O)c3cnc4ccccc4n3)C(=O)C2=CN1c1ccc(CO)cc1 (centres undefined)	/	/	39	.	.	/
CSc1nc2ccc(NS(=O)(=O)c3ccc(CNC(C)=O)cc3)cc2s1	.	.	32.0	.	.	.
Cc1ccc(-c2csc3ncnc(SCc4ccc(C(=O)O)cc4)c23)cc1	/	/	29	.	.	/
Cc1[nH]c2ccccc2c1C(=O)C(=O)NCC1CCCO1 (centres undefined)	.	.	.	.	.	.
Cc1ccc(SCCC(=O)OCC(=O)Nc2ccc(S(N)(=O)=O)cc2)cc1	24.2	.	.	.	.	.
COc1ccc(C(=O)COC(=O)c2ccc(NC(C)=O)cc2)cc1[N+](=O)[O-]	.	.	.	.	.	.
COC(=O)CCCC1=CC2=CC(=O)C(C)(OC(=O)C3CCCC3)C(=O)C2=CO1 (centres undefined)	.	.	31.9	.	.	.
CCOc1ccccc1N(C)C(=O)c1sc2ncn(CC(=O)N3CCCCC3C)c(=O)c2c1C (centres undefined)	.	.	.	.	.	.
CCCCCCC(NC(=O)c1ccc(C)cc1)C(=O)O (centres undefined)	.	.	.	.	/	.
Cc1ccc(C)c(SCC(=O)OCC(=O)c2ccco2)c1	.	.	28.2	.	.	.
Cc1cccc(NC(=S)NNC(=O)c2csc3c2CCCC3)c1	.	.	26.4	.	.	.
CCC(C)N1C(=O)/C(=C/c2c(NCCCOC(C)C)nc3c(C)cccn3c2=O)SC1=S (centres undefined)	34.4	52.0	.	.	.	37.5
COC/C=C/C1=CC2=CC(=O)C(C)(OC(=O)c3cnc4ccccc4n3)C(=O)C2=CN1CC(C)C (centres undefined)	.	.	.	41	.	.
Cc1ccc(S(=O)(=O)N2[C@@H](c3ccccc3)C(C(=O)O)=CC[C@H]2c2cccc(C)c2)cc1	37.8	.	.	.	.	.
CNC[C@H](CC1CCCCC1)NC[C@H](Cc1ccccc1)NCCC12CC3CC(CC(C3)C1)C2	.	.	.	73.6	.	.
CC1=CC(=O)C(C(C)=Nc2cccc(Cl)c2)C(=O)O1 (centres undefined)	.	.	/	/	/	.
SMILES	PAFAH1B2 inh	PAFAH2 FP inh	pPAFAH inh	Apaf1 inhib	PREPL inhibitor	PAFAH1B3 FP inh
Cc1ccc(NC(=O)CSc2nc3[nH]ncc3c(=O)[nH]2)cc1Cl	.	.	.	.	.	.
CC(C)Oc1cccc(C(=O)C2CCCN(Cc3ccc4nonc4c3)C2)c1 (centres undefined)	.	.	32.3	.	.	.
CC(C)c1ccc(/C=C2\Oc3c(ccc(O)c3CN3CCN(C)CC3)C2=O)cc1	25	76	.	.	.	.
COc1ccc2c(c1)O/C(=C\c1ccccc1C)C2=O	.	.	27	.	.	.
Cc1cc(C)c(S(=O)(=O)Nc2ccccc2C(=O)N2CCOCC2)c(C)c1	.	.	.	.	.	.
O=C(NN=Cc1cc(Br)c(O)c(Br)c1)c1ccccc1NS(=O)(=O)c1cccs1	.	.	30.7	.	.	30.2
Cn1cc(C(=O)c2ccc(Cl)cc2)cc1-c1nc2ccccc2n1C	.	.	.	.	.	.
CCC(CC)COC(=O)C1=C(C)NC(=O)NC1c1ccc(N(C)C)cc1 (centres undefined)	28.2	.	.	.	.	.
CCOCCCNC(=O)NC12CC3CC(CC(C3)C1)C2	.	.	.	.	.	.
O=C(NCCOc1ccccc1)[C@@H]1CCCN1C(=O)c1cccs1	.	.	/	/	/	.
CC1C2(C)OC(=N)C(C#N)(C(C)O2)C1(C#N)C#N (centres undefined)	53	75	.	.	.	60
Cc1ccc(/C=C2\SC(=S)N(CCCC(=O)Nc3ccccc3C(=O)O)C2=O)cc1	.	.	.	.	.	.
COc1cc(CNc2ccc(N3CCOCC3)cc2)cc(Br)c1OC	.	.	.	.	.	.
N#Cc1c(-c2ccccc2)cc(-c2ccccc2)[nH]c1=O	.	.	.	.	.	.
COC(=O)c1ccc(NC(=S)NCCCn2ccnc2)cc1	.	.	.	.	.	.
COc1ccc(-c2cccc(-c3cc(=O)oc4cc(OC)cc(OC)c34)c2)cc1	.	.	.	.	/	.
O=C1NC(=S)N/C1=C/c1cccn1-c1ccc([N+](=O)[O-])cc1	.	.	32	.	.	.
O=C(COC(=O)c1c[nH]c2ccccc12)Nc1ccc(F)cc1	.	77.4	30.5	.	.	.
Nc1nonc1C(=O)NCCN=Cc1cc(Cc2ccccc2)cc(Br)c1O	.	.	32.7	.	.	.
Nc1c(S(=O)(=O)c2cccs2)c2nc3ccccc3nc2n1CCc1ccccc1	/	/	.	70.8	.	/
Cc1ccc(NS(=O)(=O)c2ccc3[nH]c(=O)[nH]c3c2)cc1	.	.	.	.	.	.
COCc1nnc(NC(=O)c2ccc(Cl)cc2[N+](=O)[O-])s1	.	.	.	.	.	.
O=C(CSc1nc2ccccc2o1)NC1CCCC1	.	.	.	.	.	.
Cc1ccc(-c2nc(CSCC(=O)N3CCN(c4ccccn4)CC3)c(C)o2)cc1	25	.	.	.	.	.
